CASP6 VEID inh: caspase-6 (human) enzyme inhibition. P55212. purified caspase-6, Z-VEID-R110 cleavage fluorescence. inhibition, % at 12.5 µM. hit rate 0.53% among 350,000. AID 686996;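 active = mean inhibition across replicates at least about 35%, with every replicate also reaching that limit, limit read from the data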;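 note: 0% = median of neutral control wells and 100% = no fluorescence left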
DNMT1 inh: DNMT1 (human) enzyme inhibition | hit rate 0.83% among 360,000 | inhibition (reported as % activation of signal), % at 10 µM | DNMT1 molecular beacon, Hinp1I cleavage, fluorescence | P26358
Target sequence (P26358 504-1616 limits assumed): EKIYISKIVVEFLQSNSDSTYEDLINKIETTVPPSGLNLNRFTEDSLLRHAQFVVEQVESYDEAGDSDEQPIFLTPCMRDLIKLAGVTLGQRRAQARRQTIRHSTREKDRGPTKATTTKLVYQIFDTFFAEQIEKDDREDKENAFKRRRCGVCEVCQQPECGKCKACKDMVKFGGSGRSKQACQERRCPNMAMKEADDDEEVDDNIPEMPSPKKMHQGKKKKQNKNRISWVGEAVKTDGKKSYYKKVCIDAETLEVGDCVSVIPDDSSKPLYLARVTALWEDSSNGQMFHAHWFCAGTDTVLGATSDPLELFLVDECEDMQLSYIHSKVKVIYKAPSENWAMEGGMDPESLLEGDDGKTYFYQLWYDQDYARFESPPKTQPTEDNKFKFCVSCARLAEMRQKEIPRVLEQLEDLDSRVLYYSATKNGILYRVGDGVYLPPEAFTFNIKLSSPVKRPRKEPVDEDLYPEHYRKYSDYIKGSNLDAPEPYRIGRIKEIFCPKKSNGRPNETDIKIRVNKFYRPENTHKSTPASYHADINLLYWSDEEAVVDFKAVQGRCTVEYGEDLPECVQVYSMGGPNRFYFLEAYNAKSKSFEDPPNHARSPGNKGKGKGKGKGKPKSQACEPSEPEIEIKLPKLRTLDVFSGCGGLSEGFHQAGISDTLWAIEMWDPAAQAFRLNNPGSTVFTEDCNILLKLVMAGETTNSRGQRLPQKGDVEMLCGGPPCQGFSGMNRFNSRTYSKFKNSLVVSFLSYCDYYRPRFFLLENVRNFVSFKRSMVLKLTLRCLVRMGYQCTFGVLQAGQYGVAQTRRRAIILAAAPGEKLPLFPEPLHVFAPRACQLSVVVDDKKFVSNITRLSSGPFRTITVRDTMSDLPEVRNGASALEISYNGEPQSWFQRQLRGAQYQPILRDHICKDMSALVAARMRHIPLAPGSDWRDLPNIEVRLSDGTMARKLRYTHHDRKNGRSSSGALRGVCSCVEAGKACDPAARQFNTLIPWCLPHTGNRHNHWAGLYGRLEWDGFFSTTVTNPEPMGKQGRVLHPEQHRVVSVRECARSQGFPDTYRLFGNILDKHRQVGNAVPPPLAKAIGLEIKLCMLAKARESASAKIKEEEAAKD
NSD2 HMT inh: inhibitors of human histone methyltransferase NSD2. NSD2 peptide methylation, AlphaScreen, 120 min. hit rate 0.54% among 310,000. O96028. inhibition, % at 12.5 µM
NS3 helicase inh: inhibitors of Hepatitis C virus NS3 helicase. NS3 helicase DNA unwinding, Cy5 molecular beacon fluorescence. inhibition, % at 10.9 µM. hit rate 0.56% among 290,000. AID 1800;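 active = inhibition above the mean of all tested compounds plus 3 SD, set per campaign, cut at about 35% in these data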;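 note: 0% = DMSO wells and 100% = thioflavine S control wells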
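Control set: DMSO versus 110 µM thioflavine S; Material: NS3 helicase fragment of HCV; Measured by: Cy5 fluorescence at 0 and 60 min, beacon hairpin quenching; Read-out basis: percent inhibition from t60/t0 fluorescence ratio; Times: reaction time 60 min, 25 °C; Repeats: single replicate; Compound dosing: single dose, 10.9 µM nominal final, DMSO 0.8% final.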
* hit, by the source's call. Compounds with a hit are over-represented: about 1.5% of the library has one in this group of screens. Cut-off read from the data, not from the text of the source, unless noted: active = inhibition above about 50%; inactive = the rest.

Screening NS(=O)(=O)c1ccc(N=Nc2c[nH]c(=O)c(O)c2)cc1 returned CASP6 VEID inh 89*, DNMT1 inh 11, NSD2 HMT inh 44 and NS3 helicase inh 9.
`COCC#Cc1ccc2c(c1)O[C@H](CN(C)C(=O)NC(C)C)[C@@H](C)CN([C@H](C)CO)S2(=O)=O` gave CASP6 VEID inh 3.
O=C(O)c1cc(-c2ccc(-c3c(-c4ccc5c(c4)OCO5)noc3-c3ccsc3)cc2)nc2ccccc12 was read as CASP6 VEID inh 37*, DNMT1 inh -21 and NS3 helicase inh -33.
For C[C@@H](NC(=O)C[C@@H]1C=C[C@H](NC(=O)CN2CCOCC2)[C@@H](CO)O1)c1ccccc1 the results were CASP6 VEID inh -29.
Cc1noc(C)c1C(=O)NCCCc1ccccc1 was read as DNMT1 inh 0, NSD2 HMT inh -10 and NS3 helicase inh 6.
For C=CCn1c(SCC(=O)NCC2CCCO2)nc2scc(-c3ccco3)c2c1=O (stereo not drawn) the results were DNMT1 inh 2, NSD2 HMT inh 6 and NS3 helicase inh 23.
`CN(C(=O)c1ccc(F)cc1)c1ccc(OCC(=O)Nc2ccccc2C(=O)O)cc1` gave CASP6 VEID inh 4, DNMT1 inh 10 and NSD2 HMT inh -3.
Screening CC(C)C#Cc1ccc([C@H]2[C@@H](CO)N3C(=O)CN(C(=O)c4ccccn4)C[C@H]23)cc1 returned CASP6 VEID inh 0.
Screening Cc1ccc(/C(N)=N/OC(=O)c2ccc3ccccc3c2)cc1 returned CASP6 VEID inh 55*, DNMT1 inh 2, NSD2 HMT inh -1 and NS3 helicase inh -2.
`CC=Cc1ccc2n(c1=O)C[C@@H]1[C@@H](CO)[C@H](C(=O)Nc3ccc(-c4ccccc4)cc3)N(C)[C@H]21` (mixture of isomers) gave CASP6 VEID inh -2.
Screening CC1OC(OCC2OC(Oc3c(-c4ccc(O)cc4)oc4cc(O)cc(O)c4c3=O)C(O)C(O)C2O)C(O)C(O)C1O (stereo not drawn) returned CASP6 VEID inh 54*, DNMT1 inh 15 and NS3 helicase inh 14.
`CC(=O)N(/N=C1\Sc2ccccc2C1=O)c1cccc(C)c1` gave DNMT1 inh 51*, NSD2 HMT inh 40 and NS3 helicase inh 5.
For C[C@@H]1CN([C@H](C)CO)S(=O)(=O)c2ccc(-c3cccc(C(=O)N(C)C)c3)cc2O[C@H]1CN(C)C(=O)Nc1ccccc1 the results were CASP6 VEID inh -1.
`C[C@@H]1CN([C@H](C)CO)S(=O)(=O)c2ccc(C3=CCCCC3)cc2O[C@@H]1CN(C)S(=O)(=O)c1cn(C)cn1` gave CASP6 VEID inh 3.
`CN(C)c1ccc2c(c1)[C@@H]1C[C@@H](CC(=O)NCc3cc(F)ccc3F)O[C@@H](CO)[C@@H]1O2` gave CASP6 VEID inh 1.
COCCOC(=O)N1C(=O)[C@@]2(c3ccccc31)[C@H](c1ccccc1OCCO)N1[C@H](c3ccccc3)[C@H](c3ccccc3)OC(=O)[C@H]1[C@@H]2C(=O)NC[C@H](O)c1ccccc1 was read as CASP6 VEID inh -2.
`CCOC(=O)CC1C(=O)NCCN1S(=O)(=O)c1cccc(C(F)(F)F)c1` (stereo not drawn) gave CASP6 VEID inh 42*, DNMT1 inh 1, NSD2 HMT inh 0 and NS3 helicase inh -5.
C[C@@H]1CN([C@H](C)CO)C(=O)c2cccc(NC(=O)c3nc4ccccc4s3)c2O[C@H]1CN(C)Cc1ccc(C(=O)Nc2ccccc2N)cc1 was read as CASP6 VEID inh -1.
Cc1cc(=O)[nH]c(SCC(=O)c2ccc(O)c(O)c2)n1 was read as CASP6 VEID inh 36*, DNMT1 inh 4, NSD2 HMT inh 24 and NS3 helicase inh 16.
For Cc1cc(=O)[nH]c(SCC(=O)Nc2ccc(S(N)(=O)=O)cc2)n1 the results were CASP6 VEID inh 52*, DNMT1 inh 27, NSD2 HMT inh -1 and NS3 helicase inh 0.
`COc1cc(/C=C2\C(=N)N3N=C(S(C)(=O)=O)SC3=NC2=O)ccc1OCCOc1ccccc1C` gave CASP6 VEID inh 40*, DNMT1 inh -8, NSD2 HMT inh 5 and NS3 helicase inh 3.
`COc1cc(OC)c(OC)cc1CCC(C)NCCC(c1ccccc1)c1ccccc1` (stereo not drawn) gave CASP6 VEID inh 1, DNMT1 inh -3, NSD2 HMT inh 71* and NS3 helicase inh -63.
O=C(CSc1n[nH]c(-c2ccco2)n1)Nc1ccccc1Cl was read as CASP6 VEID inh 1, DNMT1 inh 1, NSD2 HMT inh 2 and NS3 helicase inh 5.
Cc1cc(C)n(CCNC(=O)C2CCC(=O)N(Cc3ccc(Cl)cc3)C2)n1 (stereo not drawn) was read as CASP6 VEID inh 63*, DNMT1 inh 1, NSD2 HMT inh -1 and NS3 helicase inh 5.

From PubChem BioAssay
